We go through seven molecules from ChEMBL document CHEMBL1221349, “Novel pyrrolidine heterocycles as CCR1 antagonists” (Bioorg Med Chem Lett, 2010).

In series [1] the target is T1, C-C chemokine receptor type 1 (Homo sapiens, UniProt P32246).
T1 sequence (P32246 whole entry): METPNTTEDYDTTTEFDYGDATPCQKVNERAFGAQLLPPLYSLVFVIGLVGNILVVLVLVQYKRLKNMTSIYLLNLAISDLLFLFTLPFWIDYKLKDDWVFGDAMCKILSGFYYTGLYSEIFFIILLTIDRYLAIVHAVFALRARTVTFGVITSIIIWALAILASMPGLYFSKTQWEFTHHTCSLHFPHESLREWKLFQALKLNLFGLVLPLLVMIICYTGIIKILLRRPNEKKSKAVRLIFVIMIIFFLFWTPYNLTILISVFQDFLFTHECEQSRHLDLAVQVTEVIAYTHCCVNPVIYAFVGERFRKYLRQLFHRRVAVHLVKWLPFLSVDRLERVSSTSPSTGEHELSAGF
The series can be described thus: Displacement of [125I]-MIP1-alpha from human recombinant CCR1 expressed in HEK293 cells after 4 hrs by SPA. The format is cell-based. Put shortly: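 This was a SPA binding assay on membranes from HEK293 cells stably expressing human CCR1 from an episomal vector. Buffer was 130 mM NaCl, 5 mM KCl, 1 mM MnCl2, 50 mM Tris-HCl pH 7.4, 0.1% BSA, with SPA beads at 10 mg/ml. Compound dilutions were added, then [125I]-MIP1a at 0.1 nM final. Plates were spun 2 min, incubated 4 h, then scintillation-counted.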

Series [2] is described as follows: Metabolic stability in human liver microsomes assessed as compound remaining at 1 uM after 30 mins. As to conditions: read-out: Stability; call rule not given here. The format is ADME, Microsome. The procedure, abridged:
(§1)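 Rat or human liver microsomes (300 nM cytochrome P450) were incubated in phosphate buffer pH 7.4 with test compound and 1 mM NADPH for 30 min at 37 °C. Reactions were stopped with acetonitrile and centrifuged. Samples were analyzed by LC/MS as percent parent remaining at 30 min.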

The nature of series [3]: (§2) AUC (0 to infinity) in Sprague-Dawley rat at 5 mg/kg, po. It counts as ADME, organism-based, Plasma. Further details: time infinity, dose 5 mg/kg, route oral. Particulars: Sprague-Dawley, plasma. Put shortly: (§3)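 Male Sprague-Dawley rats (3–4) were gavaged at 5 mg/kg in 0.5% methyl cellulose, either singly or in a cassette. Serial arterial-cannula blood was drawn up to 6 or 24 h. Parent compound was measured in plasma by LC/MS/MS after protein precipitation. Parameters came from non-compartmental analysis.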

Series [4] in a line: Metabolic stability in rat liver microsomes assessed as compound remaining at 1 uM after 30 mins. It counts as ADME, Microsome. As to conditions: read-out: Stability. Put shortly: as §1
(In general: Microsomes from liver hold many membrane-bound enzymes, among them those of drug oxidation.)

Series [5] in a line: Antagonist activity at CCR1 in human THP1 cells assessed as inhibition of CCL3-induced chemotaxis after 3 hrs. Particulars: thp-1.
The target of series [6] is Cytochrome P450 2C19 (Homo sapiens, UniProt P33261). The series can be described thus: Inhibition of human recombinant CYP2C19 at < 10 uM. The format is ADME. As to conditions: recombinant enzyme. Put shortly: (§4)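 Each human recombinant CYP isoenzyme (1A2, 2C9, 2C19, 2D6, 3A4) was run with its own fluorogenic substrate, with test compound up to […]. Fluorescence was read after a defined reaction time. Percent inhibition was fitted against log concentration to give IC50.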

Series [7] has as its target Cytochrome P450 2D6 (Homo sapiens, UniProt P10635). The series can be described thus: Inhibition of human recombinant CYP2D6 at < 10 uM. It counts as ADME. As to conditions: recombinant enzyme. The procedure, abridged:
as §4

The target in series [8] is Cytochrome P450 3A4 (Homo sapiens, UniProt P08684). In words: Inhibition of human recombinant CYP3A4 at < 10 uM. Particulars: recombinant enzyme. The format is ADME. Put shortly:
as §4

Series [9] can be described thus: Oral bioavailability in Sprague-Dawley rat plasma at 5 mg/kg. The format is ADME, organism-based. Put shortly:
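Male Sprague-Dawley rats (3–4) received an oral gavage of 5 mg/kg in 0.5% methyl cellulose and, separately, 1 mg/kg intravenously via an indwelling catheter. Serial arterial blood was collected. Plasma parent compound was measured by LC/MS/MS after protein precipitation. Bioavailability came from non-compartmental analysis.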

The subject of series [10] is Rattus norvegicus. The series is described as §2. It counts as ADME, organism-based, Plasma. Set-up: time infinity, dose 5 mg/kg, route oral. Particulars: in vivo. Put shortly:
as §3

A short description of series [11]: Tmax in Sprague-Dawley rat plasma at 5 mg/kg, po. The format is ADME, organism-based. Set-up: dose 5 mg/kg, route oral. The procedure, abridged:
as §3

Series [12] has as its target T2, Cytochrome P450 1A2 (Homo sapiens, UniProt P05177).
T2 sequence (P05177 whole entry): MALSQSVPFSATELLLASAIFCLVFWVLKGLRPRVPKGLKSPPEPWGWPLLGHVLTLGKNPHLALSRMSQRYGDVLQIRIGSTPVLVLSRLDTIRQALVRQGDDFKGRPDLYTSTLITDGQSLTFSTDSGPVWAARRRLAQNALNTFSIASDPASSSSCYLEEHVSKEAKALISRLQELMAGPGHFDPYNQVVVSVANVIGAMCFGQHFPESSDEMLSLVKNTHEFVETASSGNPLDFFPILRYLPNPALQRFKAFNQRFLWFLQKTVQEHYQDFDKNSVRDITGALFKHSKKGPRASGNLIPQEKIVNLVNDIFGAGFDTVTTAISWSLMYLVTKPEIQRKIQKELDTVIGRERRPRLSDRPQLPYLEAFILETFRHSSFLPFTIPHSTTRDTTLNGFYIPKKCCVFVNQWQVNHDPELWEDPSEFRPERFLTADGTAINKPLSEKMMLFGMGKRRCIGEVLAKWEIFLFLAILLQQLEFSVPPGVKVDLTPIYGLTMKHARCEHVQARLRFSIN
In words: Inhibition of human recombinant CYP1A2 at < 10 uM. The format is ADME. Particulars: recombinant enzyme. The procedure, abridged: as §4

A short description of series [13]: Half life in Sprague-Dawley rat plasma at 5 mg/kg, po. It counts as ADME, organism-based. Further details: dose 5 mg/kg, route oral. The procedure, abridged:
as §3

A short description of series [14]: Cmax in Sprague-Dawley rat plasma at 5 mg/kg, po. It counts as ADME, organism-based. Set-up: dose 5 mg/kg, route oral. Put shortly:
as §3

Series [15] has as its target Cytochrome P450 2C9 (Homo sapiens, UniProt P11712). In words: Inhibition of human recombinant CYP2C9 at < 10 uM. As to conditions: recombinant enzyme. The format is ADME. The procedure, abridged: as §4

Chain of Cytochrome P450 2C9 (P11712 whole entry): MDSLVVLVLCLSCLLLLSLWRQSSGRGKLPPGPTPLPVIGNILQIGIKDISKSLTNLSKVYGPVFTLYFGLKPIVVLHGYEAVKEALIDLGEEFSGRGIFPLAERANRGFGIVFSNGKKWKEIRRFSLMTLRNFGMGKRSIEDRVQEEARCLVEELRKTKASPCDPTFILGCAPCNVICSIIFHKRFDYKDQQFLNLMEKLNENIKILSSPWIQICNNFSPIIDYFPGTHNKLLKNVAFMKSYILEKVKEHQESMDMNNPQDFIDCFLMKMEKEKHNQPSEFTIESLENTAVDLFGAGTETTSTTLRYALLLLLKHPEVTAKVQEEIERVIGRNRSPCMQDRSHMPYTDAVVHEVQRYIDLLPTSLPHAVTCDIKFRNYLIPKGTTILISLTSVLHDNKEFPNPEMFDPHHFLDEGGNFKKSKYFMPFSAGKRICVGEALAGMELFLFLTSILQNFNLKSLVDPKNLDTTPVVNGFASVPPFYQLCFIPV
Chain of Cytochrome P450 3A4 (P08684 whole entry): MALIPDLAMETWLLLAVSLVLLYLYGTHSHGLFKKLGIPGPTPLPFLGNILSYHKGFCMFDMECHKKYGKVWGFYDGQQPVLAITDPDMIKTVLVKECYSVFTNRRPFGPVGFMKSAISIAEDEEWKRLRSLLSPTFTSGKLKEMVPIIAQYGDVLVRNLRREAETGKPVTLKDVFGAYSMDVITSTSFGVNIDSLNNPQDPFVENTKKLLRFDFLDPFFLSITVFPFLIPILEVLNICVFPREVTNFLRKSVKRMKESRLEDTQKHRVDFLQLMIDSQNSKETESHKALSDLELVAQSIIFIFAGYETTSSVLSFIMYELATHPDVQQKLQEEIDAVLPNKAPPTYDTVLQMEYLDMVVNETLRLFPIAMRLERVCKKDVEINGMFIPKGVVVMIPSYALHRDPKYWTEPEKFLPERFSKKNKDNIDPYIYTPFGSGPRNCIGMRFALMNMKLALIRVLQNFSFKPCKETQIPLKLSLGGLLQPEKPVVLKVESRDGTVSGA
Chain of Cytochrome P450 2C19 (P33261 whole entry): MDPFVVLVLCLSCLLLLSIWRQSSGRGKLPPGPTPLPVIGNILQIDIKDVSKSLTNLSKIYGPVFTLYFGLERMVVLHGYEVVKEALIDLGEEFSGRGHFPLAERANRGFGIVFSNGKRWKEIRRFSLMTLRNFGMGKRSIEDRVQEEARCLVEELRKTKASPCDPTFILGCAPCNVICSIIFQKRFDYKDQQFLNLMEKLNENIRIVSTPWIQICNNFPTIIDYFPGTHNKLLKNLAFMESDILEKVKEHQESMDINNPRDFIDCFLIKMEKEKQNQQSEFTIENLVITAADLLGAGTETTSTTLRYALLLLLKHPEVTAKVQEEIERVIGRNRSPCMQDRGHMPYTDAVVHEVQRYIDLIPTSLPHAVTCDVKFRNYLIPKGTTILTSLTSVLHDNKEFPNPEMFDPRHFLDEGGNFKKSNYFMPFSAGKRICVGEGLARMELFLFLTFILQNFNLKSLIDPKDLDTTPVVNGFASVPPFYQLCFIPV
Chain of Cytochrome P450 2D6 (P10635 whole entry): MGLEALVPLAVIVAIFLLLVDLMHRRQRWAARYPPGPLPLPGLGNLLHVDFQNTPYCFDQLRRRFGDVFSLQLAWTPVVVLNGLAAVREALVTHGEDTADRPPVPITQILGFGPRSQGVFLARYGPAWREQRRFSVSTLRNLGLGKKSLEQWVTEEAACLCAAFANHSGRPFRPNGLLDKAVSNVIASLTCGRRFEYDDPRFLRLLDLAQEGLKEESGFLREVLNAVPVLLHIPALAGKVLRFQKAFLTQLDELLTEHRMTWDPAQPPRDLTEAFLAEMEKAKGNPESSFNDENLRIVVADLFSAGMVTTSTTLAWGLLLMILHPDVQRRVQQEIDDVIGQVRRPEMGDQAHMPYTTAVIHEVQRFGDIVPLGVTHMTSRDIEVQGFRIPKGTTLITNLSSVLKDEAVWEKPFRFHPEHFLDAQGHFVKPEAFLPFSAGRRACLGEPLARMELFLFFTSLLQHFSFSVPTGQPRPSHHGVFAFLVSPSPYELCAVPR

As to `Cc1nc([C@H]2CCCN2C(=O)Nc2ccc(C(F)(F)F)cc2)n(Cc2ccc(Cl)cc2)n1`, the IC50 – broadly, the concentration that inhibits the measured activity by half – in series [1] stood at 810 nM.
In the case of `O=C(Nc1ccc(C(F)(F)F)cc1)N1CCC[C@@H]1c1ncnn1Cc1ccc(Cl)cc1`, the IC50 in [1] came out at 32 nM. The remaining at 0.5 h, 1 µM came out at 61% in series [2] and 81% in [4]. In series [3], the AUC(0-inf) (as a rule, total exposure, with the tail of the curve extrapolated) turned out to be 4460 ng·h/mL.
With `CN(Cc1ccc(Cl)cc1)C(=O)[C@H]1CCCN1C(=O)Nc1ccc(C(F)(F)F)cc1`, in [5], the IC50 worked out at 22 nM.
`O=C(Nc1ccc(C(F)(F)F)cc1)N1CCC[C@@H]1c1nnnn1Cc1ccc(Cl)cc1`: the IC50 in series [1] is 20 nM. Besides, the remaining at 0.5 h, 1 µM in series [2] turned out to be 59%; in series [4], 25%.
Regarding `Cc1nnc([C@H]2CCCN2C(=O)Nc2ccc(C(F)(F)F)cc2)n1Cc1ccc(Cl)cc1`, the “inhibition (INH)” value in series [6], in series [7], in series [8], in series [12] and in series [15] was “Not Active” in each case. In addition, the IC50 in series [1] turned out to be 69 nM. Also, the remaining at 0.5 h, 1 µM in [2] amounted to 100%; in series [4], 87%. Further, the bioavailability (as a rule, dose-corrected exposure relative to a reference, in per cent) in [9] turned out to be 26%. Besides, the AUC (in general, the area under the concentration-time curve, a measure of exposure) in series [10] worked out at 7649 ng·h/mL. The Tmax – broadly, the time from dosing to the highest level – in [11] worked out at 1.1 h. Moreover, in series [13], the half-life – broadly, how long it takes for the measured level to halve – was 3.8 h. The Cmax (as a rule, the maximum level reached in the sampled fluid or tissue) in series [14] is 1120 ng/mL.
For the molecule `O=C(Nc1ccc(C(F)(F)F)cc1)N1CCC[C@@H]1c1nncn1Cc1ccc(Cl)cc1`, the IC50 in [1] was 17 nM. In addition, the remaining at 0.5 h, 1 µM was 52% in [2] and 41% in series [4]. In series [3], the AUC(0-inf) amounted to 657 ng·h/mL.
In the case of `O=C(Nc1ccc(C(F)(F)F)cc1)N1CCCC1c1nccn1Cc1ccc(Cl)cc1` (stereo not given), in series [1], the IC50 came to 65 nM. Moreover, the remaining at 0.5 h, 1 µM turned out to be 39% in series [2] and 55% in series [4]. The same molecule displayed an AUC(0-inf) in series [3] of 100 ng·h/mL.
